Experimental data published in ChEMBL document CHEMBL1139474, “Cellular apoptosis and cytotoxicity of phenolic compounds: a quantitative structure-activity relationship study” (J Med Chem, 2005).

Tests used:
[1] = test system: L1210; assay: Activity against caspase-mediated apoptosis in mouse L1210 cells; format: functional
[2] = test system: MCF7; assay: Cytotoxicity against human MCF7 cells
[3] = test system: L1210; assay: Cytotoxicity against mouse L1210 cells; settings: for log(1/ID50): mouse, l1210
[4] = test system: L1210; assay: Activity against caspase-mediated apoptosis in mouse L1210 cells at 0.1 mM; format: functional
[5] = test system: HL-60; assay: Induction of DNA fragmentation in human HL60 cells after 16 hrs; format: functional, cell-based; settings: HL-60, 16 h
[6] = test system: L1210; assay: Induction of apoptosis in mouse L1210 cells at 151 uM; format: functional
Method in brief: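 L1210 cells at 4 × 10⁴ cells/mL were incubated with or without the phenol for 12 h at 37 °C. Caspase activity was then measured in a homogeneous fluorimetric assay: DEVD-rhodamine 110 substrate in incubation buffer was added for 2 h at 37 °C, and fluorescence was read at 521 nm with excitation at 490 nm.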

[7] = Cytotoxicity against human CEM/VLB cells
[8] = test system: CCRF-CEM; assay: Cytotoxicity against human CCRF-CEM cells
[9] = test system: HL-60; assay: Cytotoxicity against human HL60 cells; format: cell-based
Method in brief: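 HL-60 cells grown at 37 °C in RPMI with L-glutamine and 10% FBS, then seeded at (2–5) × 10⁴ cells/mL, in duplicate, at eight or more concentrations. Compounds were diluted in unsupplemented RPMI and added 1:10. After 48 h of continuous exposure, CyQUANT GR nucleic-acid dye fluorescence was read (ex 485/em 530 nm). IC50 is the concentration giving 50% lower fluorescence than controls, taken from the dose-response curve.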

SMILES | log(1/ID50) [1] | log(1/ID50) [2] | log(1/ID50) [3] | Activity [4] [%] | IC50 [5] [µM] | IC50 ([3]; Mus musculus, L1210) [µM] | Activity [6] [%] | log(1/ID50) [7] | log(1/ID50) [8] | log(1/ID50) [9]
Oc1ccc(Oc2ccccc2)cc1 | 0.19 | 3.99 | 4.97 | <15 | – | – | – | – | – | –
Cc1cc(C(C)(C)C)c(O)c(C(C)(C)C)c1 [BUTYLATED HYDROXYTOLUENE] | 2.09 | – | 4.04 | – | 3180 | 91.2 | – | – | – | –
COc1ccc(O)c(C(C)(C)C)c1.COc1ccc(O)cc1C(C)(C)C [BUTYLATED HYDROXYANISOLE] | 2.71 | – | 3.82 | – | 1380 | – | 15 | – | – | –
CCOc1ccc(O)cc1 [1-hydroxy-4-ethoxybenzene] | – | 3.7 | 4.64 | <15 | – | – | – | – | – | –
CCc1ccc(O)cc1 | – | 2.91 | 3.86 | <15 | – | – | – | 3.84 | 3.79 | –
Cl.Nc1ccc(O)cc1 [4-AMINOPHENOL HYDROCHLORIDE] | – | – | 5.09 | <15 | – | – | – | 1.94 | 4.61 | 4.5
Cc1ccc(O)cc1 [p-CRESOL] | – | – | 3.85 | <15 | – | – | – | 4.05 | 3.82 | 3.35
Oc1ccccc1 [PHENOL] | -0.2 | 2.56 | 3.27 | <15 | – | – | – | 2.65 | 3.27 | 3.05
COc1ccc(O)cc1 [MEQUINOL] | 0.02 | – | – | <15 | – | – | – | 4.36 | 4.41 | 3.6
CCCOc1ccc(O)cc1 [1-hydroxy-4-propoxybenzene] | 0.09 | – | 4.85 | <15 | – | – | – | – | – | 3.7
